Source: ChEMBL document CHEMBL3588757, “Structure-based design, synthesis and biological testing of piperazine-linked bis-epipodophyllotoxin etoposide analogs” (Bioorg Med Chem, 2015)

Assays:
Format in all cases: functional
[1] = test system: HCC 2998; experiment: Cytotoxicity against human HCC2998 cells assessed as cell growth at 0.005 uM by SRB assay; conditions: read-out: Activity
Summary of the method: (§1)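 Measured in the NCI-60 human tumour cell line panel using five-dose testing. Growth was recorded at each dose for each cell line, and a GI50 was derived for each line.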

[2] = test system: UACC-62; experiment: Cytotoxicity against human UACC62 cells assessed as cell growth at 5 uM by SRB assay; conditions: read-out: Activity
[3] = test system: SNB-75; experiment: Cytotoxicity against human SNB75 cells assessed as cell growth at 50 uM by SRB assay; conditions: read-out: Activity
[4] = test system: OVCAR-3; experiment: Cytotoxicity against human OVCAR3 cells assessed as cell growth at 0.5 uM by SRB assay; conditions: read-out: Activity
[5] = test system: HCC 2998; experiment: Cytotoxicity against human HCC2998 cells by SRB assay; summary of the method: as §1
[6] = Cytotoxicity against human NCI-ADR-RES cells assessed as cell growth at 0.5 uM by SRB assay; conditions: read-out: Activity
[7] = test system: OVCAR-4; experiment: Cytotoxicity against human OVCAR4 cells assessed as cell growth at 0.5 uM by SRB assay; conditions: read-out: Activity
[8] = test system: SNB-19; experiment: Cytotoxicity against human SNB19 cells by SRB assay
Summary of the method: (§2)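 NCI-60 panel screen; 5-dose testing giving GI50 per cell line, plus a single 10 µM one-dose test. Method details not given beyond the NCI screen.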

[9] = Cytotoxicity against human NCI-ADR-RES cells assessed as cell growth at 0.05 uM by SRB assay; conditions: read-out: Activity
[10] = test system: SR; experiment: Cytotoxicity against human SR cells assessed as cell growth at 5 uM by SRB assay; conditions: read-out: Activity
[11] = test system: UACC-62; experiment: Cytotoxicity against human UACC62 cells assessed as cell growth at 0.005 uM by SRB assay; conditions: read-out: Activity
[12] = test system: SK-MEL-2; experiment: Cytotoxicity against human SK-MEL-2 cells assessed as cell growth at 5 uM by SRB assay; conditions: read-out: Activity
[13] = test system: A498; experiment: Cytotoxicity against human A498 cells assessed as cell growth at 5 uM by SRB assay; conditions: read-out: Activity
[14] = test system: MDA-MB-435; experiment: Cytotoxicity against human MDA-MB-435 cells assessed as cell growth at 5 uM by SRB assay; conditions: read-out: Activity
[15] = test system: NCI-H460; experiment: Cytotoxicity against human NCI-H460 cells assessed as cell growth at 50 uM by SRB assay; conditions: read-out: Activity
[16] = test system: SNB-19; experiment: Cytotoxicity against human SNB19 cells assessed as cell growth at 50 uM by SRB assay; conditions: read-out: Activity
[17] = test system: T47D; experiment: Cytotoxicity against human T47D cells by SRB assay; summary of the method: as §2
[18] = test system: SN12C; experiment: Cytotoxicity against human SN12C cells assessed as cell growth at 5 uM by SRB assay; conditions: read-out: Activity
[19] = test system: UACC-257; experiment: Cytotoxicity against human UACC257 cells assessed as cell growth at 0.005 uM by SRB assay; conditions: read-out: Activity
[20] = test system: MOLT-4; experiment: Cytotoxicity against human MOLT4 cells assessed as cell growth at 0.005 uM by SRB assay; conditions: read-out: Activity
[21] = Cytotoxicity against human Hs578T cells assessed as cell growth at 0.005 uM by SRB assay; conditions: Hs-578T, read-out: Activity; summary of the method: as §1
[22] = test system: CAKI-1; experiment: Cytotoxicity against human Caki1 cells by SRB assay
[23] = test system: NCI-H460; experiment: Cytotoxicity against human NCI-H460 cells assessed as cell growth at 0.5 uM by SRB assay; conditions: read-out: Activity
[24] = test system: OVCAR-5; experiment: Cytotoxicity against human OVCAR5 cells assessed as cell growth at 50 uM by SRB assay; conditions: read-out: Activity
[25] = test system: SK-OV-3; experiment: Cytotoxicity against human SKOV3 cells by SRB assay; summary of the method: as §2
[26] = test system: A498; experiment: Cytotoxicity against human A498 cells assessed as cell growth at 0.005 uM by SRB assay; conditions: read-out: Activity
[27] = test system: SF-268; experiment: Cytotoxicity against human SF268 cells assessed as cell growth at 5 uM by SRB assay; conditions: read-out: Activity
[28] = test system: A498; experiment: Cytotoxicity against human A498 cells by SRB assay
[29] = test system: TK-10; experiment: Cytotoxicity against human TK10 cells by SRB assay; summary of the method: as §2
[30] = test system: KM12; experiment: Cytotoxicity against human KM12 cells assessed as cell growth at 0.05 uM by SRB assay; conditions: read-out: Activity
[31] = test system: OVCAR-3; experiment: Cytotoxicity against human OVCAR3 cells assessed as cell growth at 0.05 uM by SRB assay; conditions: read-out: Activity
[32] = test system: HOP-62; experiment: Cytotoxicity against human HOP62 cells by SRB assay; summary of the method: as §1
[33] = test system: CCRF-CEM; experiment: Cytotoxicity against human CCRF-CEM cells assessed as cell growth at 0.05 uM by SRB assay; conditions: read-out: Activity
[34] = test system: LOX IMVI; experiment: Cytotoxicity against human LOXIMVI cells assessed as cell growth at 50 uM by SRB assay; conditions: read-out: Activity
[35] = test system: SK-OV-3; experiment: Cytotoxicity against human SKOV3 cells assessed as cell growth at 0.005 uM by SRB assay; conditions: read-out: Activity
[36] = test system: MOLT-4; experiment: Cytotoxicity against human MOLT4 cells assessed as cell growth at 5 uM by SRB assay; conditions: read-out: Activity
[37] = Cytotoxicity against human NCI-ADR-RES cells assessed as cell growth at 5 uM by SRB assay; conditions: read-out: Activity
[38] = test system: HOP-92; experiment: Cytotoxicity against human HOP92 cells assessed as cell growth at 50 uM by SRB assay; conditions: read-out: Activity; summary of the method: as §1
[39] = test system: SK-MEL-2; experiment: Cytotoxicity against human SK-MEL-2 cells by SRB assay; summary of the method: as §2
[40] = test system: DU-145; experiment: Cytotoxicity against human DU145 cells assessed as cell growth at 0.005 uM by SRB assay; conditions: read-out: Activity
[41] = test system: MDA-MB-435; experiment: Cytotoxicity against human MDA-MB-435 cells assessed as cell growth at 50 uM by SRB assay; conditions: read-out: Activity
[42] = read-out: LC50 (the source's name)
[43] = read-out: pLC50 (the source's name) (converted)

COc1cc([C@@H]2c3cc4c(cc3[C@@H](NC(=O)CN3CCN(CCCCCCN5CCN(CC(=O)N[C@@H]6c7cc8c(cc7[C@@H](c7cc(OC)c(O)c(OC)c7)[C@H]7C(=O)OC[C@@H]76)OCO8)CC5)CC3)[C@H]3COC(=O)[C@H]23)OCO4)cc(OC)c1O
growth at 0.005 µM [1]: 104% | growth at 5 µM [2]: 29% | growth at 50 µM [3]: -31% | growth at 0.5 µM [4]: 103% | GI50 ([5]; read-out: GI50): 9.47 µM | CC50 [5, 42]: > 50 µM | TGI ([5]; read-out: TGI): 38.3 µM | GI50 ([5]; read-out: pGI50 (converted)): 9.55 µM | CC50 [5, 43]: > 50.1 µM | TGI ([5]; read-out: pTGI (converted)): 38 µM | growth at 0.5 µM [6]: 106% | growth at 0.5 µM [7]: 90% | GI50 ([8]; read-out: GI50): 1.03 µM | CC50 [8, 42]: > 50 µM | TGI ([8]; read-out: TGI): > 50 µM | GI50 ([8]; read-out: pGI50 (converted)): 1.02 µM | CC50 [8, 43]: > 50.1 µM | TGI ([8]; read-out: pTGI (converted)): > 50.1 µM | growth at 0.05 µM [9]: 103% | growth at 5 µM [10]: 6% | growth at 0.005 µM [11]: 97% | growth at 5 µM [12]: 86% | growth at 5 µM [13]: 54% | growth at 5 µM [14]: 57% | growth at 50 µM [15]: -28% | growth at 50 µM [16]: 11% | GI50 ([17]; read-out: GI50): 2.01 µM | CC50 [17, 42]: > 50 µM | TGI ([17]; read-out: TGI): > 50 µM | GI50 ([17]; read-out: pGI50 (converted)): 2 µM | CC50 [17, 43]: > 50.1 µM | TGI ([17]; read-out: pTGI (converted)): > 50.1 µM | growth at 5 µM [18]: 11% | growth at 0.005 µM [19]: 99% | growth at 0.005 µM [20]: 108% | growth at 0.005 µM [21]: 95% | GI50 ([22]; read-out: GI50): > 50 µM | CC50 [22, 42]: > 50 µM | TGI ([22]; read-out: TGI): > 50 µM | GI50 ([22]; read-out: pGI50 (converted)): > 50.1 µM | CC50 [22, 43]: > 50.1 µM | TGI ([22]; read-out: pTGI (converted)): > 50.1 µM | growth at 0.5 µM [23]: 35% | growth at 50 µM [24]: 10% | GI50 ([25]; read-out: GI50): 3.87 µM | CC50 [25, 42]: > 50 µM | TGI ([25]; read-out: TGI): > 50 µM | GI50 ([25]; read-out: pGI50 (converted)): 3.89 µM | CC50 [25, 43]: > 50.1 µM | TGI ([25]; read-out: pTGI (converted)): > 50.1 µM | growth at 0.005 µM [26]: 82% | growth at 5 µM [27]: 20% | GI50 ([28]; read-out: GI50): 5.74 µM | CC50 [28, 42]: > 50 µM | TGI ([28]; read-out: TGI): 35.2 µM | GI50 ([28]; read-out: pGI50 (converted)): 5.75 µM | CC50 [28, 43]: > 50.1 µM | TGI ([28]; read-out: pTGI (converted)): 35.5 µM | GI50 ([29]; read-out: GI50): > 50 µM | CC50 [29, 42]: > 50 µM | TGI ([29]; read-out: TGI): > 50 µM | GI50 ([29]; read-out: pGI50 (converted)): > 50.1 µM | CC50 [29, 43]: > 50.1 µM | TGI ([29]; read-out: pTGI (converted)): > 50.1 µM | growth at 0.05 µM [30]: 103% | growth at 0.05 µM [31]: 108% | GI50 ([32]; read-out: GI50): 3.6 µM | CC50 [32, 42]: > 50 µM | TGI ([32]; read-out: TGI): 22.8 µM | GI50 ([32]; read-out: pGI50 (converted)): 3.63 µM | CC50 [32, 43]: > 50.1 µM | TGI ([32]; read-out: pTGI (converted)): 22.9 µM | growth at 0.05 µM [33]: 95% | growth at 50 µM [34]: -8% | growth at 0.005 µM [35]: 104% | growth at 5 µM [36]: 6% | growth at 5 µM [37]: 107% | growth at 50 µM [38]: 14% | GI50 ([39]; read-out: GI50): 11.3 µM | CC50 [39, 42]: > 50 µM | TGI ([39]; read-out: TGI): 35.5 µM | GI50 ([39]; read-out: pGI50 (converted)): 11.2 µM | CC50 [39, 43]: > 50.1 µM | TGI ([39]; read-out: pTGI (converted)): 35.5 µM | growth at 0.005 µM [40]: 102% | growth at 50 µM [41]: 17%
